Calls of active or inactive are those of the source.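 The calls were made as follows: active = compound whose fitted half-maximal concentration, rising or falling, is at most ten times its top tested dose; inconclusive = flat fit showing 30 to 70% decrease, or bad fit; inactive = the rest.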

Chain of Scavenger receptor class B member 1 (Mus musculus) (Q61009 whole entry, looked up): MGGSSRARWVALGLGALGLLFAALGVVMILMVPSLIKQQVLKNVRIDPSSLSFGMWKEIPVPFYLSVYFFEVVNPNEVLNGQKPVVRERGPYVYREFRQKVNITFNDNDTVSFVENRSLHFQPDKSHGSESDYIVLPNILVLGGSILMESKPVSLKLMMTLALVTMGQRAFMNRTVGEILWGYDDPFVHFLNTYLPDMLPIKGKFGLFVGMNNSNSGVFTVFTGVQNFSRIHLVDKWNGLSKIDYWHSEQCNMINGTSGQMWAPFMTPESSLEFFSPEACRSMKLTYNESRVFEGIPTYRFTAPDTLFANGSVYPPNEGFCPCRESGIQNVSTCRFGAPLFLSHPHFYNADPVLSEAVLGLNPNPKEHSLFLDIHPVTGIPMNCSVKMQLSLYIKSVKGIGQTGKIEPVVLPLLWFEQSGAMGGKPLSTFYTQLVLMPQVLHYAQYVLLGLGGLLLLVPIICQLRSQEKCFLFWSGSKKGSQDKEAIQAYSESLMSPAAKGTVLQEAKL

The first assay deals with Scavenger receptor class B member 1 (Mus musculus) (UniProt Q61009). Briefly: modulators of HDL binding to SR-BI, dose response, orthogonal assay for SR-BI HDL uptake inhibitor project, ldlA[mSR-BI] cells, Alexa488-HDL, powder samples (AID 588777). To be noted: Alexa488-HDL binding fluorescence, 3 h. Put shortly:
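assay system = ldlA[mSR-BI] cells expressing murine scavenger receptor SR-BI | probe or stimulus = 10 µg/mL Alexa488-HDL | technique = bottom-read Alexa488 fluorescence | schedule = 3 h at 37 °C | dosing = test compounds across a multi-point dose series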
For `C[C@H](CO)N1C[C@H](C)[C@H](CN(C)S(=O)(=O)c2ccc(F)cc2)Oc2ccc(NS(C)(=O)=O)cc2C1=O`, the concentration at half-maximal activity (AC50) – broadly, the concentration giving half of the maximal activity seen – is 21 µM.

As for `CCn1c(COc2c(C)cccc2C)nnc1SCC(=O)N1CCN(c2ccccc2)CC1`, the half-maximal activity concentration (AC50) is 5.89 µM.

As to `CCOc1ccccc1/C=C/c1onc(C)c1S(=O)(=O)N1CCC(C(=O)NC(C)(C)C)CC1`, the AC50 is 11.3 µM.

Regarding `CCOc1ccc(NC(=O)CN2CCN(CC(=O)Nc3cc(OC)cc(OC)c3)CC2)cc1`, the half-maximal activity concentration (AC50) was 0.128 µM.

`C[C@@H]1CN([C@@H](C)CO)C(=O)c2cc(NC(=O)Cc3cn(C)c4ccccc34)ccc2O[C@@H]1CN(C)S(=O)(=O)c1ccc(F)cc1`: the AC50 was 22.8 µM.

Consider `C[C@H]1CN([C@@H](C)CO)C(=O)c2cccc(NC(=O)Nc3ccc(F)cc3)c2O[C@@H]1CN(C)Cc1ccc(Cl)c(Cl)c1`, for which the concentration at half-maximal activity (AC50) is 0.533 µM.

Consider `O=C(Nc1ccc(-c2nc3cc(NC(=O)c4ccc(NC(=O)c5cccc6ccccc56)cc4)ccc3[nH]2)cc1)c1ccc(NC(=O)c2cccc3ccccc23)cc1`, for which the AC50 was less than 0.015 µM.

In the case of `C[C@@H]1CN([C@H](C)CO)C(=O)c2cc(NC(=O)Cc3cn(C)c4ccccc34)ccc2O[C@@H]1CN(C)S(=O)(=O)c1ccc(F)cc1`, the AC50 was 21.5 µM.

Consider `C[C@@H]1CN([C@H](C)CO)C(=O)c2cc(NC(=O)Cc3cn(C)c4ccccc34)ccc2O[C@H]1CN(C)S(=O)(=O)c1ccc(F)cc1`, for which the half-maximal activity concentration (AC50) was 2.06 µM.

`C[C@H]1CN([C@@H](C)CO)C(=O)c2cccc(NC(=O)Nc3ccccc3)c2O[C@@H]1CN(C)Cc1ccccc1`: the AC50 was 13.8 µM.

As for `CCOC(=O)N1CCC(NC(=O)c2ccc3c(c2)N(Cc2ccc(F)cc2)CCS3)CC1`, the AC50 is 2.4 µM.

Turning to `N#Cc1sc2nc(C3CC3)cc(-c3ccc(Cl)cc3)c2c1N`, the half-maximal activity concentration (AC50) was 20.1 µM.

Consider `O=C(Nc1ccc(Cl)cc1C(=O)c1ccc(Cl)cc1)c1cc(Br)ccc1NS(=O)(=O)c1ccc(Cl)cc1`, for which the half-maximal activity concentration (AC50) was 21.7 µM.

As for `O=C(Nc1cccc(NC(=O)c2cc([N+](=O)[O-])ccc2Cl)n1)c1cc([N+](=O)[O-])ccc1Cl`, the concentration at half-maximal activity (AC50) was 5.11 µM.

For `COc1cccc(-c2csc(N3CCN(C(=S)Nc4cccc(Cl)c4)CC3)n2)c1`, the AC50 was 12 µM.

Turning to `CCc1cc2cc3c(cc2nc1SCC(=O)OC(C)C)OCO3`, the concentration at half-maximal activity (AC50) is 1.48 µM.

Consider `Cc1cc(C)n(CC(=O)NC2CCCc3c2cnn3-c2ccc(C)c(C)c2)n1` (stereo not drawn), for which the AC50 is 0.0494 µM.

On to `Cc1ccc(-c2nnc(N3CCC(C)CC3)c3ccccc23)cc1C`, for which the AC50 is 5.54 µM.

For the compound `CCOC(=O)Nc1cccc(NC(=O)c2cc(OC)cc(OC)c2)c1`, the AC50 is 2.27 µM.

As for `Cc1cc(SC(C)C(=O)Nc2ncc(Cl)cc2Cl)nc2ccccc12` (stereo not drawn), the concentration at half-maximal activity (AC50) was 6.84 µM.

For the compound `C[C@@H]1CN([C@H](C)CO)C(=O)c2cc(NC(=O)Cc3cn(C)c4ccccc34)ccc2O[C@H]1CN(C)C(=O)Nc1ccc(F)cc1`, the concentration at half-maximal activity (AC50) was 1.93 µM.

In the case of `C[C@H]1CN([C@@H](C)CO)C(=O)c2cccc(NC(=O)Nc3ccccc3)c2O[C@@H]1CN(C)Cc1ccc(Cl)c(Cl)c1`, the concentration at half-maximal activity (AC50) was 1.79 µM.

Regarding `Cc1cc(C)c2c(c1)NC(c1cc3c(cc1Br)OCO3)C1CC=CC21` (stereo not drawn), the AC50 is 8.25 µM.

Take `COc1ccc(OC)c(CCNC(=O)c2ccc3c(c2)N(Cc2ccc(F)cc2)CCS3)c1`: the half-maximal activity concentration (AC50) is 6.52 µM.

As to `COc1ccc(-c2nnn(CC(=O)N(C3CCCCC3)C(C)C(=O)NC3CCCC3)n2)cc1OC` (stereo not drawn), the AC50 was 0.422 µM.

Turning to `Nc1ccc(C(=O)Nc2ccc(-c3nc4ccc(NC(=O)c5ccc(N)cc5)cc4[nH]3)cc2)cc1`, the AC50 was 4.55 µM.

For `CC(C)(C)NC(=O)N1CCN(c2ncccc2C(F)(F)F)CC1`, the half-maximal activity concentration (AC50) was 7.61 µM.

In the case of `C[C@@H]1CN([C@H](C)CO)C(=O)c2cc(NC(=O)Cc3cn(C)c4ccccc34)ccc2O[C@H]1CN(C)S(=O)(=O)c1ccc(Cl)cc1`, the AC50 is 0.168 µM.

For `C[C@H]1CN([C@@H](C)CO)C(=O)c2cccc(NC(=O)Nc3ccccc3)c2O[C@@H]1CN(C)Cc1ccc(C(F)(F)F)cc1`, the AC50 was 19.4 µM.

For the compound `Cc1ccccc1NC(=O)NCC1CCN(c2ccc(S(=O)(=O)N3CCOCC3)cc2)CC1`, the concentration at half-maximal activity (AC50) was 3.98 µM.

Take `C[C@@H]1CN([C@H](C)CO)C(=O)c2cc(NC(=O)Cc3cn(C)c4ccccc34)ccc2O[C@H]1CN(C)S(C)(=O)=O`: the half-maximal activity concentration (AC50) is 25 µM.

With `CC(C)NC(=O)Nc1cccc2c1O[C@H](CN(C)Cc1ccc(Cl)c(Cl)c1)[C@@H](C)CN([C@@H](C)CO)C2=O`, the concentration at half-maximal activity (AC50) was 9.96 µM.

`C[C@@H]1CN([C@@H](C)CO)C(=O)c2cc(NC(=O)Cc3cn(C)c4ccccc34)ccc2O[C@H]1CN(C)S(=O)(=O)c1ccc(F)cc1`: the AC50 is 10.2 µM.

For `C[C@H](CO)N1C[C@H](C)[C@H](CN(C)S(=O)(=O)c2ccc(F)cc2)Oc2ccc(NC(=O)Cc3cn(C)c4ccccc34)cc2C1=O`, the concentration at half-maximal activity (AC50) was 30.9 µM.

As for `COC(=O)c1cn(C(=O)c2cccc3ccccc23)c2ccccc12`, the AC50 was 23 µM.

As for `O=C(Nc1ccc(-c2nc3ccc(NC(=O)c4ccccc4)cc3[nH]2)cc1)c1ccccc1`, the AC50 was 0.328 µM.

For `Cc1cc(C(=O)C(C)OC(=O)C2=NNC(=O)CC2)c(C)n1-c1ccc(OC(F)F)cc1` (stereo not drawn), the half-maximal activity concentration (AC50) is 7.45 µM.

`O=C(Nc1ccc(-c2nc3cc(NC(=O)c4ccccc4Cl)ccc3o2)cc1)c1ccccc1Cl`: the AC50 was 0.0819 µM.

For `CC(C)OCCCNC(=O)c1ccc(C2SCC(=O)N2Cc2ccco2)cc1` (stereo not drawn), the AC50 was 16.5 µM.

Consider `O=C(Nc1cc(Cl)ccc1Cl)c1cc(Br)ccc1NS(=O)(=O)c1ccc(Cl)c([N+](=O)[O-])c1`, for which the AC50 is 4.23 µM.

On to `CC(OC(=O)c1cccc(NS(C)(=O)=O)c1)C(=O)Nc1ccc(N2CCOCC2)cc1` (stereo not drawn), for which the concentration at half-maximal activity (AC50) was 4.47 µM.

Turning to `CCc1sc(N2C(=O)C3C4CCC(C4=C(C)C)C3C2=O)nc1-c1ccccc1` (stereo not drawn), the concentration at half-maximal activity (AC50) is 0.441 µM.

In the case of `C[C@H]1CN([C@@H](C)CO)C(=O)c2cc(NC(=O)Cc3cn(C)c4ccccc34)ccc2O[C@H]1CN(C)S(=O)(=O)c1ccc(F)cc1`, the AC50 is 25.4 µM.

As to `COc1ccc([C@H]2CC(=O)C=C(c3cccc4c3sc3ccccc34)C2)cc1OC`, the AC50 is 2.28 µM.

For `O=C(Nc1ccc(-c2nc3ccc(NC(=O)c4ccccc4[N+](=O)[O-])cc3[nH]2)cc1)c1ccccc1[N+](=O)[O-]`, the concentration at half-maximal activity (AC50) was 0.0549 µM.

For `C[C@@H]1CN([C@H](C)CO)C(=O)c2cc(NC(=O)Cc3cn(C)c4ccccc34)ccc2O[C@H]1CN(C)S(=O)(=O)c1ccccc1`, the AC50 was 8.36 µM.

Staying with this assay, now noted: Alexa488-HDL binding fluorescence, 3 h, at 11 µM (top of the series).
Turning to `C[C@H](CO)N1C[C@H](C)[C@@H](CN(C)S(=O)(=O)c2ccc(F)cc2)Oc2ccc(NC(=O)Cc3cn(C)c4ccccc34)cc2C1=O`, the “activity change, either direction” value is “inactive”.

The same assay, now with this note: Alexa488-HDL binding fluorescence, 3 h, at 35 µM (top of the series).
Regarding `CCC(=O)N1CCc2cc(-c3csc(NC(=O)c4ccco4)n3)ccc21`, the “activity change, either direction” value is “inactive”.

`C[C@H](CO)N1C[C@H](C)[C@H](CN(C)S(=O)(=O)c2ccc(F)cc2)Oc2ccc(NC(=O)CCC(F)(F)F)cc2C1=O`: the “activity change, either direction” value is “inactive”.

Regarding `C[C@H]1CN([C@@H](C)CO)C(=O)c2cccc(NS(C)(=O)=O)c2O[C@@H]1CN(C)Cc1ccc(Cl)c(Cl)c1`, the “activity change, either direction” value is “inactive”.

In the case of `O=C(Nc1ccc(-c2nc3cc(NC(=O)c4ccccc4[N+](=O)[O-])ccc3o2)cc1)c1ccccc1[N+](=O)[O-]`, the “activity change, either direction” value was “inactive”.

With `O=C(Nc1cc(C(F)(F)F)ccc1Cl)c1ccccc1NS(=O)(=O)c1ccc(Cl)cc1`, the “activity change, either direction” value was “inactive”.

Regarding `C[C@H]1CN([C@@H](C)CO)C(=O)c2cc(NC(=O)Nc3ccccc3)ccc2O[C@@H]1CN(C)Cc1ccc(Cl)c(Cl)c1`, the “activity change, either direction” value was “inactive”.

Take `O=C(Nc1ccc(-c2nc3ccc(NC(=O)c4ccc(Cl)cc4)cc3[nH]2)cc1)c1ccc(Cl)cc1`: the “activity change, either direction” value was “inactive”.

`O=C(Nc1ccccc1)c1ccccc1NS(=O)(=O)c1ccc(Cl)cc1`: the “activity change, either direction” value was “inactive”.

For the compound `C[C@H]1CN([C@@H](C)CO)C(=O)c2cccc(NC(=O)Nc3ccccc3)c2O[C@@H]1CN(C)S(C)(=O)=O`, the “activity change, either direction” value is “inactive”.

As to `O=C(Nc1cc(Cl)ccc1Cl)c1cc(Cl)ccc1NS(=O)(=O)c1ccc(Cl)c([N+](=O)[O-])c1`, the “activity change, either direction” value was “inactive”.

Still in this assay, the particulars now being: Alexa488-HDL binding fluorescence, 3 h, at 68 µM (top of the series).
With `Cc1ccc2oc(-c3cccc(NC(=O)c4cc(-n5cnnc5)ccc4Cl)c3)nc2c1`, the “activity change, either direction” value is “inactive”.

Values taken from PubChem BioAssay AID588777 (Broad Institute, 2011).
